Experimental data: paper PMC10596003 (ACS Chemical Biology, 2023)
Read-outs that look alike come from different tables or passages of the source.

How the values were obtained:
SAMHD1 A1 site = SAMHD1 A1 site (Homo sapiens, UniProt Q9Y3Z3); assay: fluorescence anisotropy competitive binding assay with 5′-FAM-pdGpdGpdG-3′ probe; conditions: competition with 5′ FAM-pdGpdGpdG-3′ probe
SAMHD1 [1] = target: T1, SAMHD1 (Homo sapiens, UniProt Q9Y3Z3); assay: glutaraldehyde protein cross-linking assay of oligomeric state; conditions: for D (%), dimer / T (%), tetramer: 500 μM ligand, 600 nM SAMHD1; for effect on oligomeric state: 500 μM analog (dGTPαS 100 μM), 0.6 μM SAMHD1
T1 sequence (Q9Y3Z3 whole entry): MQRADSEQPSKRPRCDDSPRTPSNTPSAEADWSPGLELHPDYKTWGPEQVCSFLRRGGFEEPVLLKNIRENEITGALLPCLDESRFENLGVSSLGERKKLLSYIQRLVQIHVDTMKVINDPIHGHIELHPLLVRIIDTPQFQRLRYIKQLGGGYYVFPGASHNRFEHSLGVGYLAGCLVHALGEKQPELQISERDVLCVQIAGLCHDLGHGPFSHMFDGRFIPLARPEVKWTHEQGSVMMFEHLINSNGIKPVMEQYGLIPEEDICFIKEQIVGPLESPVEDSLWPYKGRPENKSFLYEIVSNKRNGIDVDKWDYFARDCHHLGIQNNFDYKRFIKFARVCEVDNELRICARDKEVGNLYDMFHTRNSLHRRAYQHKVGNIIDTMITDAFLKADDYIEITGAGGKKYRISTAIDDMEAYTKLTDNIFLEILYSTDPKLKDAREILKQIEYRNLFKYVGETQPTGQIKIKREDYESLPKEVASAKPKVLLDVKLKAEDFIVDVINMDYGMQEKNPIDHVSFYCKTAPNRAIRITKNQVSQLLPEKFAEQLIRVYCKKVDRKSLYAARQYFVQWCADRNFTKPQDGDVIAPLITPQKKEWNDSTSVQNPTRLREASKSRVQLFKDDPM

SAMHD1 [2] = target: T1, SAMHD1; assay: malachite green; assay type: biochemical; conditions: for IC50: 50 μM GTP and 50 μM dATP, 11-point dose response; for inhibition at 500 µM: read-out: dNTPase inhibition (%, [I] = 500 μM)
[3] = target: SAMHD1 binding to ssRNA32 (Homo sapiens, UniProt Q9Y3Z3); assay: fluorescence anisotropy displacement of 5′-FAM-labeled ssRNA32; conditions: read-out: EC50 ssRNA displacement; 1 μM SAMHD1, 0.5 μM ssRNA32
Sequence of SAMHD1 binding to ssRNA32 (Q9Y3Z3 whole entry): as above
Outline: (§1)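 SAMHD1 (1 μM) was preincubated with 0.5 μM 5′-FAM-labelled 32mer ssDNA or ssRNA; the two strands have identical base sequences. […] SD from triplicate experiments.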

[4] = target: SAMHD1 binding to ssDNA32 (Homo sapiens, UniProt Q9Y3Z3); assay: fluorescence anisotropy displacement of 5′-FAM-labeled ssDNA32; conditions: read-out: EC50 ssDNA displacement; 1 μM SAMHD1, 0.5 μM ssDNA32
Sequence of SAMHD1 binding to ssDNA32 (Q9Y3Z3 whole entry): as above
Outline: as §1

Sequence of SAMHD1 A1 site (Q9Y3Z3 whole entry): as above

Row | SMILES | Kd (SAMHD1 A1 site; read-out: binding Kd) [µM] | D (%), dimer (SAMHD1 [1]) [%] | T (%), tetramer (SAMHD1 [1]) [%] | Kd (SAMHD1 A1 site; binding Kd (μM)) [µM] | further results
1 | Nc1ncnc2c1ncn2[C@H]1C[C@H](O)[C@@H](COP(=O)(O)O)O1 [dAMP] | > 1000 | 32 | 0 | – | –
2 | Nc1nc2c(ncn2[C@H]2C[C@H](O)[C@@H](COP(=O)(O)O)O2)c(=O)[nH]1 [dGMP] | 140 ± 43 | 91 | 0 | – | IC50 (SAMHD1 [2]): 110 ± 47 µM
3 | Nc1nc2c(ncn2[C@@H]2O[C@H](COP(=O)(O)OP(=O)(O)O)[C@@H](O)[C@H]2O)c(=O)[nH]1 [GDP] | 210 ± 32 | 88 | 0 | – | effect on oligomeric state (SAMHD1 [1]): can induce dimerization
4 | Nc1nc2c([nH]c(=O)n2[C@H]2C[C@H](O)[C@@H](CO)O2)c(=O)[nH]1 [Compound 8-oxo-dG, 8-oxo-deoxyguanosine] | – | 37 | 0 | > 1000 | –
5 | Nc1nc2c(ncn2[C@H]2C[C@H](OP(=O)(O)O[C@H]3C[C@H](n4cnc5c(N)ncnc54)O[C@@H]3CO)[C@@H](CO)O2)c(=O)[nH]1 [5′-dGpdA-5′] | 70 ± 13 | 93 | 0 | – | –
6 | Nc1nc2c(ncn2[C@H]2C[C@H](O)[C@@H](COP(=O)(O)OP(=O)(O)O)O2)c(=O)[nH]1 [dGDP] | 130 ± 28 | 39 | 56 | – | effect on oligomeric state (SAMHD1 [1]): induced tetramerization
7 | Nc1nc2c(ncn2[C@@H]2O[C@H](COP(=O)(O)OP(=O)(O)OP(=O)(O)O)[C@@H](O)[C@H]2O)c(=O)[nH]1 [GTP] | 61 ± 11 | – | 30 | – | EC50 [3]: 170 ± 32 µM; EC50 [4]: 89 ± 25 µM; effect on oligomeric state (SAMHD1 [1]): induced complete dimerization
8 | Nc1nc2c(ncn2[C@@H]2O[C@H](COP(=O)(O)O)[C@@H](O)[C@H]2O)c(=O)[nH]1 [GMP] | 110 ± 41 | 87 | 0 | – | –
9 | Nc1nc2c(ncn2[C@@H]2O[C@H](CO)[C@@H](O)[C@H]2O)c(=O)[nH]1 [rG, guanosine] | – | 64 | 0 | 500 ± 185 | inhibition at 500 µM (SAMHD1 [2]): 6 ± 8.5%
10 | Nc1nc2c(ncn2[C@H]2C[C@H](O)[C@@H](CO)O2)c(=O)[nH]1 [dG, deoxyguanosine] | – | 80 | 0 | 79 ± 20 | IC50 (SAMHD1 [2]; IC50 (μM)): 130 ± 89 µM; inhibition at 500 µM (SAMHD1 [2]): 65 ± 2.4%
11 | O=C(O)c1cccc(-c2cccc(Br)c2)c1 [Compound 1023, 3′-bromobiphenyl-3-carboxylic acid] | – | 17 | 0 | > 500 | IC50 (SAMHD1 [2]; IC50 (μM)): 220 ± 150 µM
12 | Nc1nc2c(ncn2[C@H]2C[C@H](O)[C@@H](COP(O)(=S)OP(=O)(O)OP(=O)(O)O)O2)c(=O)[nH]1 (some centres unmarked) [dGTPαS] | – | – | – | – | effect on oligomeric state (SAMHD1 [1]): induced tetramerization
13 | Cn1c[n+]([C@@H]2O[C@H](COP(=O)([O-])OP(=O)(O)OP(=O)(O)O)[C@@H](O)[C@H]2O)c2nc(N)[nH]c(=O)c21 [Compound 7-Me-GTP] | > 1000 | – | – | – | –
14 | Nc1nc2c(ncn2COCCO)c(=O)[nH]1 [acyclovir] | – | 78 | 0 | – | inhibition at 500 µM (SAMHD1 [2]): 68 ± 31%
15 | Nc1nc2c(nc(Br)n2[C@H]2C[C@H](O)[C@@H](CO)O2)c(=O)[nH]1 [Compound 8-bromo-dG, 8-bromo-deoxyguanosine] | – | 62 | 0 | > 1000 | –
